Compound activity: PubChem BioAssay, several laboratories
Shown are actives, neighbours in structure and some others; about 5.3% of the full set was active somewhere.
Beta cell apopt = blocks beta cell apoptosis. INS-1E cytokine-induced death, ATP luminescence, 48 h; percent of positive-control rescue, neutral wells zero. protection from apoptosis, % (no concentration beside the values). 300,000 compounds, 0.8% hits. AID 435005;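 active = Every replicate reaches about 75%, or at least half do and their mean reaches it too, limit read from the data; inconclusive = At least half of replicates reach the limit but their mean does not; inactive = Under half of replicates reach the limit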;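 also: 0% = cytokine-treated negative control wells and 100% = positive control rescue; higher means more ATP so stronger rescue from cytokine killing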
Calb FLC = affects C. albicans growth with fluconazole; AID 1979; 300,000 compounds, 0.57% hits; growth inhibition, % (concentration not given with the values); C. albicans CaCi-2 (fluconazole-resistant clinical isolate) + fluconazole, Alamar Blue growth, 48 h;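 active = growth inhibition above about 58% in most replicates, limit read from the data, passing the limit was not always enough; inconclusive = exactly half the replicates above a set limit; inactive = most replicates below a set limit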;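 also: all wells also contain fluconazole at 8 µg/ml as a sub-toxic cotreatment; 0% = median of DMSO wells and 100% = median of geldanamycin control wells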
Mdm2 MdmX PPI = human Mdm2/MdmX binding inhibition | O15151+Q00987 | SaOS-2 split-luciferase Mdm2/MdmX complementation, luminescence | inhibition, % at 8 µM | 330,000 compounds, 3% hits;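 active = inhibition of at least 50% at 8 µM in the primary screen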
CSC inhib = cancer stem cell inhibition; inhibition, % at 7.5 µM; 300,000 compounds, 1.1% hits; cancer stem cell-like cells viability, luminescence; in the data active = inhibition above about 75%; inconclusive = no clear call, values can overlap the other calls; tested in HMLE shEcad cells
NLRP3 yeast inh = inhibitors of NALP3 inflammasome in yeast; inhibition, % at 10 µM; Yeast reconstituted NLRP3/ASC/caspase-1, beta-gal luminescence, 24 h; 330,000 compounds, 0.39% hits;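 active = inhibition of 50% or more; inactive = inhibition below 50%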;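 also: plate controls were induced DMSO wells for no effect and uninduced yeast grown without galactose for full effect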
T cruzi repl = T. cruzi replication inhibition; 300,000 compounds, 1.4% hits; AID 1885; T. cruzi beta-gal in NIH3T3, luminescence, 90 h; inhibition, % (test concentration not listed);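 active = mean inhibition across valid replicates above about 55%, limit read from the data; inconclusive = mean below that limit but half or more replicates reach it; inactive = mean below it, under half of replicates reach it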;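 also: signal also drops with host cell toxicity which is not excluded here; 0% = plate median of DMSO wells and 100% = zero luminescence signal; higher percent means less beta-gal luminescence so fewer parasites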
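Material: NIH/3T3 host cells with β-galactosidase reporter T. cruzi; Input: 5,000 host fibroblasts per well; Medium: DMEM, 2% fetal bovine serum; Compound: 50 nL DMSO compound solution per well; Schedule: 3 h host attachment, then at least 90 h co-culture; Detection: luminescent β-galactosidase signal after 60 min lysis.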
Mdm2 MdmX conf = human Mdm2/MdmX binding inhibition, confirmed; shares compounds with Mdm2 MdmX PPI; luminescent assay; inhibition, % at 8 µM; 10,000 compounds, 55% hits; AID 489028; in the data active = inhibition above about 40%
Full FLuc ctr = full-length luciferase inhibition in Mdm2/MdmX counter-screen; shares compounds with Mdm2 MdmX PPI; SaOS-2 full-length luciferase counterscreen, luminescence; inhibition, % at 8 µM; 6,200 compounds, 77% hits; AID 504607;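 active = mean inhibition at 8 µM reaching about 37%, which flags the compound as non-specific, limit read from the data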;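 also: p53-null SaOS-2 cells with luciferase driven by a doxycycline-inducible promoter; compound on cells about two nights before reading with doxycycline added after day one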
* = called active by the depositor; ? = inconclusive; nt = no result given.

SMILES	Beta cell apopt	Calb FLC	Mdm2 MdmX PPI	CSC inhib	NLRP3 yeast inh	T cruzi repl	Mdm2 MdmX conf	Full FLuc ctr
CN(c1ncnc(N)c1[N+](=O)[O-])C1CCS(=O)(=O)C1 (centres undefined)	-8.1	-7.4	51.1*	-5.4	0.8	-24.3	43.6*	39.6*
N#CC1=C(N)Oc2cc(N)ccc2C1c1ccc(F)cc1F (centres undefined)	8.8	4.1	59.2*	20.1	20.3	1.9	15.4	nt
Cc1cccc(Cn2ncc(Cl)c(Cl)c2=O)c1	-14.1	21.4	100.2*	-11.5	18.7	-20.7	84.0*	51.1*
OCCN1CCN(c2ncnc3c2c(-c2ccccc2)cn3-c2ccc(Br)cc2)CC1	5.2	27.8	55.2*	26.5	4.9	32.0	23.6	nt
O=C(NCc1ccccc1)c1ccc(CN2CCC(Cc3ccccc3)CC2)cc1	-7.9	16.9	53.9*	15.2	28.3	24.8	28.3	nt
CCOC(=O)C1CCN(S(=O)(=O)NC[C@H]2O[C@@H](n3cnc4c(N)ncnc43)[C@H](O)[C@@H]2O)C1 (some centres undefined)	nt	nt	-9.0	nt	nt	nt	nt	nt
COc1ccc(C)cc1NC(=S)N1CCN(c2ncccn2)CC1	2.2	-6.2	-7.9	-3.0	13.2	nt	nt	nt
CC1(C)CC(NC(=O)c2cccc(S(=O)(=O)N(Cc3ccccc3)c3ccccc3)c2)CC(C)(C)N1	5.1	-2.2	95.0*	17.7	-13.3	49.3	58.8*	60.9*
Cc1cccc(CN2C(=O)/C(=C\c3ccc(C(=O)NCCN4CCOCC4)cc3)Sc3ccccc32)c1	2.6	-5.0	80.5*	-16.4	0.9	46.1	61.1*	76.2*
Nc1nc(SCc2ccc(Cl)cc2Cl)nc2nc3c(cc12)CCCC3	13.5	-5.2	57.4*	23.2	23.2	26.2	24.9	nt
COC(=O)c1cc(NC(=O)Nc2cccc(Cl)c2)ccc1Cl	55.6	?	87.6*	36.5	17.3	42.1	42.8*	95.8*
Cc1ccc2c(c1)C(=O)C(=O)N2c1ccc(Cl)cc1	9.4	nt	22.0	-3.4	15.3	nt	nt	nt
CC(C)N(C(=O)COC(=O)c1ccccc1C(=O)c1ccc(Cl)c([N+](=O)[O-])c1)C(C)C	2.1	26.1	82.0*	-1.0	12.6	-2.7	23.4	nt
CCc1noc(C)c1C(=O)N(CCOC)c1c(N)n(CC(C)C)c(=O)[nH]c1=O	7.0	11.3	14.3	-6.2	-1.8	-3.2	nt	nt
Clc1cc2cccnc2c2ccccc12	-5.4	0.9	3.6	4.8	6.2	-15.0	nt	nt
COc1cccc(/C=N/Nc2ncnc3scc(-c4ccccc4)c23)c1O	103.0*	108.5*	81.6*	111.0*	-0.2	52.0	80.3*	13.8
CC[C@]12c3[nH]c4ccc(OC)cc4c3CCN1C(=O)C(CC(=O)NCc1cccc(C(F)(F)F)c1)C[C@@H]2C(=O)N1CCN(C(=O)c2ccco2)CC1 (some centres undefined)	nt	nt	1.5	nt	nt	nt	nt	nt
COC(=O)Nc1c(C(=O)OC)cc(OC)c(OC)c1OC	-1.8	-5.0	10.9	nt	-7.0	-3.9	nt	nt
c1ccc(-c2nc(NCc3cccnc3)c3ccccc3n2)cc1	-0.6	-0.7	33.1	8.2	17.4	37.0	nt	nt
COc1cc(/C=C/C(=O)c2ccc3c(c2)OCCO3)cc(Br)c1OCC(=O)N(C)C	-13.1	2.1	95.3*	nt	17.7	7.7	79.2*	56.2*
Cc1[nH]c2ccccc2c1/C=N/NC(=O)C1CC1(c1ccccc1)c1ccccc1 (centres undefined)	25.5	-9.1	65.5*	115.7*	2.8	33.0	47.7*	89.2*
CCOC(=O)c1nn(-c2cccc(Cl)c2)c2nc(CC(C)C)c(C#N)c(=O)n12	2.6	-12.8	4.4	-5.2	0.9	11.1	nt	nt
Cc1ccc(N(C)S(=O)(=O)c2cccc(C(=O)NC3CC(C)(C)NC(C)(C)C3)c2)cc1	1.5	-1.3	35.2	-6.0	17.0	-2.3	nt	nt
CN(C)CCn1c(=O)n(C2CCCCC2)c(=O)c2c3c(sc21)CCCCC3	-5.8	-1.5	59.4*	34.0	22.3	37.5	44.9*	65.5*
O=C(/C=C/c1ccccc1)Oc1cccc2cccnc12	-3.0	-6.8	0.4	1.8	34.8	-44.7	nt	nt
SMILES	Beta cell apopt	Calb FLC	Mdm2 MdmX PPI	CSC inhib	NLRP3 yeast inh	T cruzi repl	Mdm2 MdmX conf	Full FLuc ctr
CCn1nc(C)c(CN2CCc3c([nH]c4ccccc34)C2C(C)(C)C)c1C (centres undefined)	1.4	11.3	4.3	1.8	14.3	11.8	nt	nt
Cc1cccc2nc(COc3ccc(-c4ccccc4)cc3)cn12	nt	-67.9	63.3*	51.9	18.2	10.8	29.6	78.1*
O=C(COc1cccnc1[N+](=O)[O-])Nc1ccc2c(c1)OC(F)(F)O2	nt	19.5	-11.2	-4.3	18.3	-9.2	nt	nt
CCC[C@H](CN[C@@H](CNC)[C@H](C)O)NCCc1ccc(OC)cc1	2.4	-7.2	-15.9	11.3	23.6	12.3	nt	nt
CCCCN(CC)CCNC(=O)c1cc2c(=O)[nH]c3ccc(C)cc3c2s1	nt	13.1	82.6*	5.0	11.4	37.8	46.5*	68.1*
COC(=O)N/N=C/c1ccc([N+](=O)[O-])s1	-9.4	3.7	17.9	-16.5	36.6	34.2	nt	nt
O=C(NCCc1ccc(Cl)cc1)C1CCCN1C(=O)Nc1ccc(F)cc1 (centres undefined)	nt	-3.6	8.5	-10.7	12.1	-9.3	nt	nt
C=CCN1c2ccccc2[C@]23C[C@@H](C(=O)OC)N(C(=O)c4ccc(Br)cc4)C2=NC(C(=O)OC)=C(C(=O)OC)[C@H]13	-9.7	10.0	95.8*	39.2	4.8	-17.6	68.3*	52.6*
c1coc(CNc2nc3ccccc3n2CCN2CCOCC2)c1	13.0	-1.7	-5.8	-5.1	-3.3	4.9	nt	nt
CCc1ccccc1NC(=O)c1ccc(CN2CCC(Cc3ccccc3)CC2)cc1	0.4	-6.5	51.2*	21.2	41.4	42.6	36.4	75.9*
O=C1c2ccccc2C(=O)N1CCc1ccccn1	-5.2	9.1	19.6	-3.3	-0.6	-9.4	nt	nt
Cc1ccc(C2C(C#N)=C(N)Oc3cc4c(cc32)OCO4)cc1 (centres undefined)	7.0	7.5	55.4*	41.6	12.3	-2.3	65.2*	63.9*
CCN(CC)c1ccc(/C=N/NC(=O)CNC(=O)C2COc3ccccc3O2)c(O)c1 (centres undefined)	98.6*	89.5*	77.1*	3.9	14.9	62.7*	76.3*	21.9
COc1ccc(-c2onc3ccc(C(=O)/C=C/N(C)C)cc23)cc1	-10.7	16.6	49.2	-2.4	6.2	-2.2	nt	nt
CCOc1ccc(N=C(C)C2=C(O)c3ccccc3C2=O)cc1	-4.2	2.2	-141.9	8.6	39.1	nt	nt	nt
CCn1c(COc2ccccc2)nnc1SCC(=O)NC1CCCCC1	-6.0	1.3	20.2	-9.9	6.6	-8.6	nt	nt
CC(OC(=O)CCCN=C1NS(=O)(=O)c2ccccc21)C(=O)N(C)c1ccccc1 (centres undefined)	-4.5	0.1	21.2	-6.1	12.3	-4.8	nt	nt
O=C(c1cccs1)N1CCN(c2nnc(-c3ccccc3)c3ccccc23)CC1	12.9	2.1	-15.8	-21.8	-0.3	29.8	nt	nt
